Calls of active or inactive are those of the source.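 Rule for the calls, unless noted: active = NADPH fluorescence slope more negative than the mean of all samples by about 3 SD, 99.7% confidence; inactive = the rest.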
Tests used:
[1] = inhibitors of TNFa-induced NFkB p65 translocation, primary screen, imaging, HUVEC, MLSMR starter and 10KST1 sets (AID 438;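 active = inhibition above 20% together with a positive visual image hit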;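 note: compound added about 3h40 before a 20 min TNFalpha stimulation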;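 for inhibition: signal is the nuclear over cytoplasmic p65 intensity ratio per well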); settings: HUVEC TNFa-induced p65 nuclear translocation; cell count: measured here: nuclei count (cytotoxicity indicator), at 2.08 µM; inhibition: at 2 µM, stronger effect = higher value, 0% TNFa-plus-vehicle, 100% no-TNFa wells
[2] = inhibitors of mutant huntingtin aggregation, primary screen, imaging, exon1htt(103Q)mCFP cells, high-content imaging (AID 483;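 active = visual image review flags a hit and inhibition of aggregation exceeds 20%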;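 note: compound exposure lasted 3 days before fixation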;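 for nuclei count: percent of the per-plate median nuclei count of sample wells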); settings: exon1htt(103Q)mCFP cell line, aggregate imaging, at 2 µM; inhibition of aggregation: stronger effect = higher value; nuclei count: measured here: cell count, toxicity
[3] = inhibitors of E-selectin induction by TNFa, primary screen, imaging, HUVEC, immunofluorescence, MLSMR starter and 10KST1 sets (AID 487;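 active = visually confirmed hit in the image check and inhibition above 20%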;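 for inhibition: signal is fraction of cell area covered by stained E-selectin grains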;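 for nuclei count: 100% = median nuclei count of all wells on the same plate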); settings: HUVEC TNFalpha-induced E-selectin immunofluorescence imaging, at 2 µM; inhibition: stronger effect = higher value; nuclei count: measured here: cell number, toxicity
[4] = target: Voltage-gated potassium channel subunit beta-2 (Rattus norvegicus) (UniProt P62483); experiment: KvBeta enzyme negative modulators, primary screen, biochemical, NADPH fluorescence (AID 622;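 active = fluorescence slope higher than the sample average by over 3 SD, cut at about -0.22 in these data, passing the limit was not always enough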;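 note: slope of raw intensity against log time taken from 70 to 1610 s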); settings: recombinant KvBeta, 4-cyanobenzaldehyde reduction, at 10 µM, stronger effect = higher value
[5] = target: Voltage-gated potassium channel subunit beta-2 (Rattus norvegicus) (UniProt P62483); experiment: KvBeta positive modulators, primary screen, biochemical, NADPH fluorescence (AID 623); settings: Recombinant KvBeta, NADPH fluorescence decrease slope, 10 min; at 10 µM; stronger effect = lower value;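 note: fluorescence intensity change per second fitted from 20 to 320 s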
[6] = target: Muscarinic acetylcholine receptor M4 (Homo sapiens) (UniProt P08173); experiment: compounds altering M4/GIRK thallium flux, either direction, primary screen, M4 allosteric agonist project, cell-based, HEK293 M4/GIRK, BTC-AM (AID 625;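 active = fluorescence slope after compound addition differing from the mean of all tested samples at 99.7% confidence, mostly higher but some lower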;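 note: thallium influx through GIRK channels coupled to M4 in HEK293 cells with BTC-AM dye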); settings: at 10 µM, actives lie on both sides
Procedure, shortened: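 assay system = HEK293 cells with M4 receptor and GIRK channels | medium = pH 7.3 thallium assay buffer | doses = 10 µM final, single point | timing = cells overnight at 37 °C, BTC-AM loading 1 h, reads 2 min total | signal = BTC-AM fluorescence, 1 Hz kinetic reads | read-out = post-addition slope, 15–24 s, of baseline-normalized fluorescence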

[7] = inhibitors of Sendai virus-induced IRF3 signaling, primary screen, TLR/RLR signaling modifier project, cell-based, Sendai virus stimulus, luciferase, 10K MLSCN set (AID 602276;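 active = inhibition at or above 50% at 10 µM; inactive = inhibition below 50%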;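 note: firefly luciferase from ISG56 promoter only with Renilla not read in this screen; 0% = Sendai virus plus DMSO and 100% = medium plus DMSO without virus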); settings: HEK293 RL24 IRF3 luciferase reporter, at 10 µM, stronger effect = higher value
[8] = inhibitors of poly I:C-induced TLR3 signaling, primary screen, cell-based, poly I:C stimulus, luciferase, 10K MLSCN set (AID 602277;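 active = inhibition of the reporter signal at or above 50%; inactive = inhibition below 50%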); settings: HEK293-TLR3 RL24 IRF3 luciferase reporter, at 10 µM, stronger effect = higher value

Sequence of Muscarinic acetylcholine receptor M4 (Homo sapiens) (P08173 whole entry, looked up): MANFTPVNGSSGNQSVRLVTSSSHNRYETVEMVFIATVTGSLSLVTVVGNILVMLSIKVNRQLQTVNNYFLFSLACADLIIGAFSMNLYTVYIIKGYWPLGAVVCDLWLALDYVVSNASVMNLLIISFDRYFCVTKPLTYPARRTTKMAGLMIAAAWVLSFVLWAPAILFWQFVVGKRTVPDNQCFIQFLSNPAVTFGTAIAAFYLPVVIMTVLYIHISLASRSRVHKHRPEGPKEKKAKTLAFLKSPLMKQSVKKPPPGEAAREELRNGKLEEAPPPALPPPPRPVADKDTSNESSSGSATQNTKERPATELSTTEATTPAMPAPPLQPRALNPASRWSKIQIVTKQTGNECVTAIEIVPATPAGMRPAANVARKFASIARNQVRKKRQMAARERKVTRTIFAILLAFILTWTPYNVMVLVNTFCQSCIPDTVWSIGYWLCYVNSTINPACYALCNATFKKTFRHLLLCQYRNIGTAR
Sequence of Voltage-gated potassium channel subunit beta-2 (Rattus norvegicus) (P62483 whole entry, looked up): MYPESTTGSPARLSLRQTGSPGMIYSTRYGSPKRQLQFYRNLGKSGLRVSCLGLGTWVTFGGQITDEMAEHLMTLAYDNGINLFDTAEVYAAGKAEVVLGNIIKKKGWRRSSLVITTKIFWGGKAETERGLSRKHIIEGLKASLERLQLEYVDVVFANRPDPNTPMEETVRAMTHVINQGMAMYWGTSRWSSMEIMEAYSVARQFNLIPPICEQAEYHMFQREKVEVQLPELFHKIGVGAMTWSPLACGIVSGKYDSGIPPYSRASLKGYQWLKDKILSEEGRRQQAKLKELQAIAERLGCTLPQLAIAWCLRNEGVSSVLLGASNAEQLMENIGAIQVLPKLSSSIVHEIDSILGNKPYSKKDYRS

SMILES	cell count [1]	inhibition [1]	inhibition of aggregation [2]	nuclei count [2]	inhibition [3]	nuclei count [3]	fluorescence slope [4]	NADPH fluorescence slope [5]	fluorescence slope [6]	inhibition [7]	inhibition [8]
O=S(=O)(NCCc1ccccn1)c1cccs1	601	-23% (inactive)	-31.3% (inactive)	119%	-28.9% (inactive)	147%	-0.417 (inactive)	-0.000114 (inactive)	0.00561 (inactive)	19.1% (inactive)	34.4% (inactive)
O=C(Nc1cccc(C(F)(F)F)c1)c1cccnc1N1CCCC1	360	4.5% (inactive)	-13% (inactive)	105%	-32.4% (inactive)	118%	-0.531 (inactive)	2.1e-05 (inactive)	0.00477 (inactive)	16.2% (inactive)	28.2% (inactive)
COc1ccc(CCNS(=O)(=O)c2ccc(C(=O)NCc3ccco3)cc2)cc1OC	355	-13.1% (inactive)	7.4% (inactive)	94.7%	-35.9% (inactive)	66.4%	-0.579 (inactive)	2.6e-05 (inactive)	0.00625 (inactive)	-8.15% (inactive)	-15.3% (inactive)
Cn1c2ccccc2c2c(C(=O)NCCCN3CCCC3=O)cn(C3CCCCC3)c(=O)c21	592	-17.5% (inactive)	-29.3% (inactive)	112%	20.1% (inactive)	110%	-0.428 (inactive)	3.4e-05 (inactive)	0.00608 (inactive)	9.9% (inactive)	15.9% (inactive)
COCCn1c(=O)[nH]c2cc(C(=O)NCc3cccnc3)ccc2c1=O	744	3.8% (inactive)	7.4% (inactive)	93.8%	56.4% (active)	102%	-0.302 (inactive)	-4.8e-05 (inactive)	0.00755 (inactive)	10.8% (inactive)	13.4% (inactive)
COc1cccc(-c2cc(C(=O)Nc3c(C)nn(Cc4ccccc4)c3C)no2)c1	438	-12.2% (inactive)	-6.5% (inactive)	105%	41.8% (inactive)	87%	-0.249 (inactive)	-2.3e-05 (inactive)	0.00831 (inactive)	0.514% (inactive)	-23.3% (inactive)
O=C(COc1ccccc1Cl)OCC(=O)N1CCN(S(=O)(=O)c2ccccc2)CC1	270	2.6% (inactive)	-0.5% (inactive)	107%	-107% (inactive)	119%	-0.438 (inactive)	7.9e-05 (inactive)	0.00565 (inactive)	16.4% (inactive)	21% (inactive)
CC(=O)Nc1ccc(NC2=CC(=O)CC(C)(C)C2)cc1	424	1% (inactive)	14% (inactive)	107%	-60% (inactive)	119%	-0.541 (inactive)	-5.8e-05 (inactive)	0.00709 (inactive)	18.6% (inactive)	17.5% (inactive)
COCCSc1ccccc1C(=O)Nc1cc(C)on1	587	3.3% (inactive)	-4.3% (inactive)	92.3%	22.8% (inactive)	90.6%	-0.568 (inactive)	-2.5e-05 (inactive)	0.00516 (inactive)	14.3% (inactive)	20.9% (inactive)
Cc1ccc(NC(=O)C2CCCN2C(=O)Oc2ccccc2)cc1 (centres undefined)	344	6% (inactive)	3.9% (inactive)	88.6%	26.5% (inactive)	79.2%	-0.41 (inactive)	-6.8e-06 (inactive)	0.00654 (inactive)	5.65% (inactive)	12.3% (inactive)
CCc1nnc(NC(=O)CSc2nnc(Cc3ccccc3)n2-c2ccc(OC)cc2)s1	680	-13.4% (inactive)	0.3% (inactive)	102%	52.3% (inactive)	105%	-0.45 (inactive)	-5.9e-05 (inactive)	0.00454 (inactive)	10.9% (inactive)	12% (inactive)
CC(=O)c1ccc(NC(=O)c2noc3c2CCCCC3)cc1	214	2.3% (inactive)	-0.6% (inactive)	108%	-10.4% (inactive)	118%	-0.512 (inactive)	-6e-05 (inactive)	0.00493 (inactive)	-32.5% (inactive)	-114% (inactive)
CCS(=O)(=O)c1nc2ccccc2n1CC(=O)N1CCOCC1	581	-4.1% (inactive)	-22.2% (inactive)	95.9%	-85.4% (inactive)	98.1%	-0.589 (inactive)	-3e-05 (inactive)	0.00736 (inactive)	16.1% (inactive)	10.7% (inactive)
CCOC(=O)C1=C(C)NC(=O)C(C#N)C1c1ccco1 (centres undefined)	319	-1.2% (inactive)	6.1% (inactive)	86.2%	-59.3% (inactive)	127%	-0.39 (inactive)	3.3e-05 (inactive)	0.00489 (inactive)	15.7% (inactive)	20.3% (inactive)

Source: PubChem BioAssay
